This is one part of a sample in which hits are shown more often than they occur.
UPR CHOP act: apoptotic UPR (CHOP) activation; CHO-CHOP luciferase reporter, luminescence; percent of tunicamycin response over DMSO baseline; activation, % at 10 µM; 330,000 compounds, 0.34% hits;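 active = at 10 µM dose, activation of 40% or more, normalized to positive control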;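 also: 100% = tunicamycin at 10 µg/mL and 0% = DMSO alone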
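System: CHO-CHOP luciferase reporter cell line | Buffer or medium: F12 medium containing 10% fetal bovine serum | Doses: One dose, 10 µM in 0.5% DMSO | Times: 6 h compound exposure at 37 °C after overnight seeding | Signal: Luciferase luminescence | Read-out: % activation vs tunicamycin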
CHOP inhibitor: CHOP inhibition in unfolded protein response. CHO-K1 CHOP-promoter luciferase, tunicamycin-induced, 15-18 h. inhibition, % at 10 µM. 220,000 compounds, 3.8% hits. AID 2732;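 active = compounds that reduced the stress-induced luciferase reporter signal by more than about 70% of percent inhibition, limit read from the data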;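 also: 0% = tunicamycin plus vehicle and 100% = wells without tunicamycin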
H9c2 protect: myocardial damage modulation in H9c2 cells; protection from H2O2 cell death, % at 20 µM; 360,000 compounds, 0.63% hits; H9c2 cardiomyocytes, H2O2 injury protection, ATPLite, 2 h; AID 588492;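 active = compounds giving at least 50% protection of heart cells from peroxide-induced death in the single-dose screen, raw or plate-pattern-corrected value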;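 also: 0% = DMSO wells with peroxide and 100% = DMSO wells without peroxide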
iPSC survival up: hiPSC single-cell survival enhancement; AID 602274; survival enhancement, % at 20 µM; 360,000 compounds, 0.044% hits; ATPlite luminescence; 100% = ROCK inhibitor wells, 0% = DMSO; in the data active = survival enhancement above about 18%;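 also: cells exposed to compounds for 16 hours before the ATP read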
XBP1 UPR activ: activators of adaptive arm of unfolded protein response (XBP1). AID 463104. CHO-XBP1 luciferase reporter, IRE1-XBP1 UPR activation, luminescence; percent of tunicamycin response, DMSO as zero. 330,000 compounds, 0.33% hits. activation, % at 20 µM;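 active = versus positive control, 20 µM dose yields 30% or more activation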;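 also: 100% = tunicamycin at 10 µg/mL and 0% = DMSO only wells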
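Material – CHO cell line with stable XBP1 luciferase reporter · Buffer or medium – F12 plus 10% FBS · Compound – single point, 20 µM final compound, 1% DMSO · Schedule – 16-18 h cell attachment at 37 °C, then 6 h compound exposure · Signal – Steady-Glo luminescence read · Benchmarks – high control tunicamycin 10 µg/mL final, low control DMSO vehicle only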
* marks the source's active call; other numbers are inactive results; / = not tested or not shown.

SMILES	UPR CHOP act	CHOP inhibitor	H9c2 protect	iPSC survival up	XBP1 UPR activ
COc1cccc(/C=N/NC(=O)c2c(C)nc3ccc(Br)cn23)c1O	0	69	58*	-1	3
Cc1ccccc1-c1cc2nc(NCCN3CCCC3)n(C)c(=O)c2s1	/	/	12	-2	/
Cc1ccc(S(=O)(=O)CC(=O)c2cc3cccc(C)c3oc2=O)cc1	0	/	0	-1	-4
Oc1ccc(Cl)cc1C=Nc1ccc(Br)cc1	0	22	50*	0	0
CCCCn1nc(NC(=O)c2cccs2)c2cc3ccccc3nc21	0	66	56*	0	0
CN(C)CCCNC(=O)/C(=C/c1ccc(-c2ccc([N+](=O)[O-])cc2)o1)NC(=O)c1ccccc1	1	/	4	0	0
CC(C)(C)C(=O)N(CCN(C(=O)C(C)(C)C)c1ccccc1)c1ccccc1	2	78*	-9	2	0
Cc1cc(C)c(C)c(OCC(=O)NCc2nc(-c3ccccc3)no2)c1	2	86*	-13	0	1
COc1nnc(-c2ccc(N3CCCCC3)c(NC(=O)C3CCCCC3)c2)c2ccccc12	11	80*	-15	3	-2
O=C(O)CCC/C=C\C[C@@H]1[C@@H](/C=C/[C@H](O)C2Cc3ccccc3C2)[C@@H](F)C[C@@H]1O	/	-21	/	/	/
Nc1ccc2c(c1)[nH]c(=O)c1ccccc12	/	/	68*	2	/
Cc1cccc(C(=O)Nc2cccc(C(=O)N/N=C/c3ccncc3)c2)c1	1	33	24	1	0
COc1ccc2nc3c(cc2c1)c(NC(=O)CC(C)C)nn3CC(C)C	0	/	5	-1	-3
NC(=O)c1sc2nc3c(c(-c4cccs4)c2c1N)CCCC3	/	76*	/	/	/
CCOC(=O)c1cnc2c(OC)cccc2c1N1CCN(c2ccc(OC)cc2)CC1	0	83*	23	-1	-3
O=C1c2ccccc2C(=O)N1CCc1csc(-c2cccc(Cl)c2)n1	5	11	-14	0	2
COc1ccc(-c2cc(NC=O)c3ncc(-c4ccc(C(C)=O)cc4)n3c2)cc1OC	/	/	47	0	/
CCCCn1c(NC(=O)c2ccccc2)nc2ccccc21	-1	4	81*	0	-3
CC(C)(C)C1COc2ccccc2N1C(=O)c1cccc(Cl)c1 (stereo not given)	-1	/	-4	0	-5
Cn1ncc([N+](=O)[O-])c1C(=O)Nc1ccccc1C#N	/	/	14	-1	/
COc1ccc(/C=N/n2cnc3c([nH]c4ccc(F)cc43)c2=O)cc1CSc1ccccn1	13	80*	2	1	17
COc1cc(S(=O)(=O)NC2CCCCC2)ccc1Cl	-1	23	-10	0	-2
C[C@@H]1CN([C@@H](C)CO)C(=O)CCCn2nncc2CO[C@@H]1CN(C)C(=O)Nc1cccc(Oc2ccccn2)c1	/	/	-5	-3	/
CC(C)CN(CCNC(=O)CC1Oc2ccccc2NC1=O)CC(C)C (stereo not given)	0	72*	-2	0	-1
COc1ccc2[nH]c(=O)c(CN(CC3CCCO3)S(=O)(=O)c3ccccc3F)cc2c1 (stereo not given)	2	/	53*	0	-1
SMILES	UPR CHOP act	CHOP inhibitor	H9c2 protect	iPSC survival up	XBP1 UPR activ
Cn1c2c(c(=O)n(C)c1=O)CN(Cc1ccccc1)CN2	/	/	6	-1	/
CC1CC(C)CN(c2cc3c(cc2[N+](=O)[O-])C(=O)N(c2ccccc2)C3=O)C1 (stereo not given)	6	49	-3	0	16
Cc1cccc(-n2c(=O)[nH]c3c(C(N)=O)nc(-c4ccccc4Cl)nc32)c1	2	91*	14	2	3
NS(=O)(=O)c1ccc(NCc2cc(Cl)ccc2OCc2ccccc2F)cc1	2	70*	-6	0	1
CCCCN1CC(C)(C)Oc2cccc(F)c2S1(=O)=O	/	/	5	0	/
CCOc1ccc(NC(=O)COC(=O)C2(C)CC2(Cl)Cl)c([N+](=O)[O-])c1 (stereo not given)	2	97*	-6	-1	-1
Cc1ccc(S(=O)(=O)N[C@H](C(=O)OCC(=O)NC(=O)NCc2ccco2)C(C)C)cc1	-2	/	0	24*	-2
CCS(=O)(=O)c1ncc(Cl)c(C(=O)Nc2ccc(S(=O)(=O)N3CCCC(C)C3)cc2)n1 (stereo not given)	-11	/	-17	20*	-10
CN(C)c1ccc(C(C(=O)NC2CCCCC2)N(Cc2ccco2)C(=O)c2snc(C(N)=O)c2N)cc1 (stereo not given)	4	/	53*	0	0
Cn1c(/C=N/NC(=O)c2ccccc2Br)nc2ccccc21	-2	84*	32	3	-3
CCOC(=O)c1cc(CC)sc1NC(=O)Cc1ccsc1	-2	75*	-13	-2	-3
COc1ccc(C(=O)NN/C=C/C(=O)c2ccc(Br)cc2)cc1	/	/	58*	2	/
O=C1NC[C@H](Cc2ccc(O)cc2)N(C[C@@H]2CCCN2C[C@H](Cc2ccccc2)N2C[C@H](Cc3ccc(O)cc3)N(CC3CCCCCC3)C(=O)C2=O)C1=O	/	/	/	1	/
CC(C)(C)c1nn(-c2ccccc2)c2nc(Cl)c(C=O)cc12	2	15	-2	0	-2
ONC(=NCc1ccccc1)c1ccccc1	/	/	0	-2	/
CCOC(=O)C(=CNc1cc(C)ccc1C)C(=O)OCC	4	88*	-4	-2	1
Cc1sc2nc(CSC(C)C(=O)Nc3ccc(Cl)cn3)[nH]c(=O)c2c1C (stereo not given)	0	/	14	0	-2
COc1ccc(C(=O)NCCNc2nc3c(C)cccc3cc2C#N)cc1	1	/	1	0	2
COc1cccc(-c2ccc(C#N)c(OC(=O)c3c(Cl)cccc3Cl)n2)c1	1	36	6	-1	-4
O=C1C(N2CCOCC2)=Cc2cccc3cccc1c23	/	/	13	0	/
Cc1ccc(OCC(=O)Nc2ccc(O)c(-c3nc4ccccc4o3)c2)cc1	3	89*	-18	1	14
Cc1nc2[nH]c(=O)n(O)c(=O)c2s1	/	/	0	1	/
O=C(CCOc1ccccc1)Nc1nnc(-c2ccc3c(c2)OCCO3)o1	3	29	4	-1	3
O=C(CCN1C(=O)/C(=C/c2ccc(Cl)cc2)SC1=S)Nc1cccnc1	0	/	-10	0	-1
